pIC50: −log10 of the molar value. Activity calls are given as the source filed them. The calls are words filed in the database; no cut-off is given here.
Tests used:
[1] = organism: Sus scrofa; test: Competitive binding affinity to porcine brain tubulin at 0.1 to 10 uM preincubated for 1 hr followed by colchicine addition measured after 1 hr by fluorescence assay
Procedure, shortened: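 Tubulin (4 μM) in 80 mM PIPES pH 6.9, 2 mM MgCl2 and 0.5 mM EGTA was preincubated 1 h at 37 °C with 0.1, 1, 5 or 10 μM test agent, with DMSO as control. Colchicine (10 μM) was then added for another 1 h at 37 °C. Tubulin-colchicine fluorescence was read at ex 340/em 435 nm and normalized to DMSO; at least three replicates, mean ± SD.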

[2] = system: HeLa; test: Antiproliferative activity against human HeLa cells after 72 hrs by MTT assay; assay type: functional, cell-based
Procedure, shortened: (§1)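 HeLa and SMMC-7721 cells in log phase were seeded at 4000-6000 cells/well. After 24 h, quadruplicate wells were treated with a series of concentrations for 72 h. DMSO stocks were 5 mmol/L, with final DMSO below 0.1%. MTT (10 mg/mL in PBS) was added for 4 h, medium replaced with DMSO, and OD read at 490 nm. IC50 came from at least five concentrations; mean and SD of at least three independent experiments.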

[3] = system: SMMC-7721; test: Antiproliferative activity against human SMMC7721 cells after 72 hrs by MTT assay; assay type: functional, cell-based; conditions: SMMC-7721, 72 h; procedure, shortened: as §1
[4] = system: K562; test: Antiproliferative activity against human K562 cells after 72 hrs by MTT assay; assay type: functional, cell-based; conditions: K562, 72 h
Procedure, shortened: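 K562 cells were grown in RPMI 1640 with 10% FBS at 37 °C in 5% CO2, then seeded at 4000-6000 cells/well. Quadruplicate wells were exposed to drug for 72 h, with final DMSO below 0.1%. After 4 h with MTT, solubilizer (10% SDS, 5% isobutyl alcohol, 0.01 M HCl) was added for 12 h, then OD read at 490 nm. IC50 came from at least five concentrations; mean and SD of at least three experiments.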

[5] = target: Tubulin (Homo sapiens) (UniProt P68371+Q9H4B7+P0DPH7+P68366+Q13509+Q71U36+P04350+Q3ZCM7+P07437+P68363+Q9BQE3+Q6PEY2+Q13885+Q9BVA1+Q9BUF5); test: Inhibition of tubulin (unknown origin) polymerization at 20 uM after 40 mins by fluorescence assay; assay type: protein-complex assay
Procedure, shortened: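 Polymerization was run with a fluorescence kit. Compound, in duplicate, was warmed 1 min at 37 °C before adding cold tubulin mix (2 mg/mL tubulin, 80 mM PIPES pH 6.9, 2.0 mM MgCl2, 0.5 mM EGTA, 1.0 mM GTP, 15% glycerol). Fluorescence was read at ex 360/em 450 nm every minute for 1 h at 37 °C and scored at 40 min against 0.1% DMSO vehicle.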

SMILES | Activity [1] | pIC50 [2] | pIC50 [3] | pIC50 [4] | inhibition [5]
CC(=O)O[C@H]1C(=O)[C@@]2(C)[C@H]([C@H](OC(=O)c3ccccc3)[C@]3(O)C[C@H](OC(=O)[C@H](O)[C@@H](NC(=O)c4ccccc4)c4ccccc4)C(C)=C1C3(C)C)[C@]1(OC(C)=O)CO[C@@H]1C[C@@H]2O | inactive | – | – | – | –
COC(=O)c1ccc2c(c1)NC(=O)CN2C(=O)c1ccc(F)cc1 | – | 4.80 | 5.11 | 5.01 | –
COc1cc(CN2CC(=O)Nc3cc(C(=O)O)ccc32)cc(OC)c1OC | – | 4.49 | 4.41 | 4.44 | –
COc1cc(CN2CC(=O)Nc3cc(C(=O)NC4CCCCC4)ccc32)cc(OC)c1OC | – | 4.38 | 4.55 | 4.37 | –
COC(=O)c1ccc2c(c1)NC(=O)CN2C(=O)Cc1cc(OC)c(OC)c(OC)c1 | – | 4.40 | 5.04 | 4.34 | –
COC(=O)c1ccc2c(c1)NC(=O)CN2C(=O)c1ccc(OC)c(OC)c1 | – | 5.85 | 5.88 | 5.52 | Active
COC(=O)c1ccc2c(c1)NC(=O)CN2C(=O)c1ccc(OC)cc1 | – | 5.08 | 5.27 | 5.11 | –
COC(=O)c1ccc2c(c1)NC(=O)CN2Cc1ccc(OC)c(OC)c1 | – | 4.42 | 4.48 | 4.36 | –
COC(=O)c1ccc2c(c1)NC(=O)CN2Cc1cc(OC)c(OC)c(OC)c1 | – | 5.56 | 5.57 | 5.47 | Active
CCCCNC(=O)c1ccc2c(c1)NC(=O)CN2C(=O)c1ccc(OC)c(OC)c1 | – | < 4.30 | < 4.30 | < 4.30 | –
COc1ccc(C(=O)N2CC(=O)Nc3cc(C(=O)N4CCOCC4)ccc32)cc1OC | – | 4.46 | 4.46 | < 4.30 | –
CCCCNC(=O)c1ccc2c(c1)NC(=O)CN2Cc1cc(OC)c(OC)c(OC)c1 | – | 4.43 | 4.40 | 4.37 | –
COc1cc(C(=O)N2CC(=O)Nc3cc(C(=O)N4CCOCC4)ccc32)cc(OC)c1OC | – | < 4.30 | 4.41 | < 4.30 | –
COc1cccc2c1C(=O)c1c(O)c3c(c(O)c1C2=O)C[C@@](O)(C(=O)CO)C[C@@H]3O[C@H]1C[C@H](N)[C@H](O)[C@H](C)O1 [DOXORUBICIN] | – | – | 5.80 | 6.05 | –
COc1cc(C(=O)N2CC(=O)Nc3cc(C(=O)Nc4ccccc4)ccc32)cc(OC)c1OC | – | 4.58 | 4.42 | < 4.30 | –
COc1ccc(/C=C\c2cc(OC)c(OC)c(OC)c2)cc1O [COMBRETASTATIN A4] | – | – | 8.42 | 7.89 | –
COc1ccc(C(=O)N2CC(=O)Nc3cc(C(=O)Nc4ccccc4)ccc32)cc1OC | – | 4.60 | 4.46 | 4.37 | –
COC(=O)c1ccc2c(c1)NC(=O)CN2Cc1ccc(OC)cc1 | – | 4.79 | 4.90 | 4.36 | –
COc1cc(C(=O)N2CC(=O)Nc3cc(C(=O)NC4CCCCC4)ccc32)cc(OC)c1OC | – | < 4.30 | 4.39 | < 4.30 | –
CCCCNC(=O)c1ccc2c(c1)NC(=O)CN2C(=O)c1cc(OC)c(OC)c(OC)c1 | – | < 4.30 | 4.37 | < 4.30 | –

From ChEMBL document CHEMBL4251573, “Synthesis and biological evaluation of N-substituted 3-oxo-1,2,3,4-tetrahydro-quinoxaline-6-carboxylic acid derivatives as tubulin polymerization inhibitors” (Eur J Med Chem, 2018)
